Source: PubChem BioAssay
DNMT1 block = DNMT1 (human) enzyme inhibition; 0.83% of 360,000 active; inhibition (reported as % activation of signal), % at 10 µM; DNMT1 molecular beacon, Hinp1I cleavage, fluorescence; in the data active = inhibition above about 50%
STEP inh = inhibitors of human striatal-enriched phosphatase STEP | P54829 | recombinant STEP, OMFP fluorogenic substrate, fluorescence | inhibition, % at 20 µM | 0.25% of 360,000 active | AID 588621;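 active = inhibition at 20 µM, scaled per plate between control wells, above about 37%, limit read from the data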;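 note: 0% = DMSO with enzyme and substrate and 100% = substrate only without enzyme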
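medium = Bis-Tris buffer pH 6.0, 2.5 mM DTT, 0.005% Tween 20 | test system = STEP (striatal-enriched tyrosine phosphatase) enzyme, cell-free | measure = normalized % inhibition | compound dosing = 20 µM, 1% DMSO | also added = 25 µM OMFP | schedule = reaction 20 min, ambient temperature | measured by = fluorescence read at 480 nm ex / 540 nm em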
SUMO1 PPI mod = alters human SUMO1 binding to SIM partners. inhibition, % at 20 µM. 0.33% of 360,000 active. AID 602429. SUMO1 binding to a labelled peptide, TR-FRET, 1 h. P63165; in the data active = inhibition above about 37%
Target sequence (P63165 whole entry, looked up): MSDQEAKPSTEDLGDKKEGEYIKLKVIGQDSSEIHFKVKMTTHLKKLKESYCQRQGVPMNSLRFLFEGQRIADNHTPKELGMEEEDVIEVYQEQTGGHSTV
LMPTP block = LMPTP (human) inhibition; P24666; recombinant LMPTP-A, OMFP fluorogenic substrate, fluorescence intensity; inhibition, % at 20 µM; 0.22% of 360,000 active; AID 651560;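 active = compounds that cut the enzyme signal by at least half of the control window in the single-dose screen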;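 note: plate controls were DMSO wells with enzyme plus substrate for no effect and substrate without enzyme for full effect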
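Assay system: LMPTP-A phosphatase enzyme | Input: 0.625 nM enzyme | Also added: Fluorogenic phosphatase substrate OMFP at 400 µM final | Compound dosing: One test concentration per compound, 20 µM, with 3% DMSO overall | Schedule: 50 min enzyme reaction at room temperature, protected from light | Signal: Fluorescence intensity | Benchmarks: no-enzyme and uninhibited controls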
Rpn11 inh = inhibitors of human proteasome Rpn11; human 26S proteasome, Ub4-pepOG fluorescence polarization; 20S core pre-blocked with epoxomicin; inhibition, % at 20 µM; 0.59% of 360,000 active; AID 588493;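 active = inhibition at 20 µM, scaled to each plate's controls, above about 33%, limit read from the data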
Target sequence (O00487 whole entry, looked up): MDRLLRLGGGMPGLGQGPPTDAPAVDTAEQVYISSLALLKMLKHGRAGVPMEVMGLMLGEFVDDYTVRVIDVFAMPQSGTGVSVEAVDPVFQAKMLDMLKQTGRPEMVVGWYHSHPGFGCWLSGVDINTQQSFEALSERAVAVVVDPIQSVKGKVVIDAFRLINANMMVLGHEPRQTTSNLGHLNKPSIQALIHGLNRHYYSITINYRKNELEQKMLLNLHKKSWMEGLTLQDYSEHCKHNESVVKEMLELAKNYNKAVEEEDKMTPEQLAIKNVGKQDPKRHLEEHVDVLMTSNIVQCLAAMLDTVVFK
Scp1 inh = inhibitors of human Scp-1 phosphatase. Recombinant Scp1, phosphopeptide, malachite green phosphate absorbance. AID 493091. Q9GZU7. inhibition, % at 20 µM. 0.88% of 340,000 active;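 active = inhibition above about 50% at 20 µM, limit read from the data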;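 note: plate controls were DMSO wells with enzyme for no effect and wells lacking enzyme for full effect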
Target sequence (Q9GZU7 76-261 limits assumed): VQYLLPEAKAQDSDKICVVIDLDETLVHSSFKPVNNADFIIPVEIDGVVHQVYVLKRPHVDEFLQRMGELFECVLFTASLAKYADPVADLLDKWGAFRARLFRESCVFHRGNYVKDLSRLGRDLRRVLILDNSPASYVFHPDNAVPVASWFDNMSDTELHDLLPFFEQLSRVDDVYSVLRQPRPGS
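Incubation: 45 min enzyme reaction at room temperature / System: truncated SCP-1 phosphatase (76-261aa) / Reagent: Phospho 17-mer peptide substrate / Buffer or medium: Acidic Tris acetate buffer with magnesium and detergent / Signal: absorbance at 630 nm / Doses: one concentration, 20 µM, with 1.0% DMSO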
DNMT1 confirm = confirmation of human DNMT1 inhibitors | shares compounds with DNMT1 block | DNMT1 molecular beacon HinP1I cleavage, fluorescence | inhibition, % at 10 µM | 8% of 2,300 active | AID 602385;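 active = average inhibition of at least 30% in the single-concentration confirmation test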
DNMT1 interf = beacon fluorescence artifact counter-screen. shares compounds with DNMT1 block. DNMT1 molecular beacon spectral interference counterscreen, fluorescence 485/520. activation (fluorescence interference), % at 10 µM. 1% of 2,300 active. AID 602387;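 active = activation of at least 30% at 10 µM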;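 note: DNMT1 catalytic domain with a HinP1I cleavage step and a FAM/dabcyl DNA beacon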
The depositor's hits bear a star; / = not tested or not shown. Hits are enriched below; roughly 2.3% of the tested compounds scored in any of these assays.

SMILES | DNMT1 block | STEP inh | SUMO1 PPI mod | LMPTP block | Rpn11 inh | Scp1 inh | DNMT1 confirm | DNMT1 interf
CCOC(=O)C1=CN(Cc2ccco2)S(=O)(=O)NC1c1ccc(C(F)(F)F)cc1 (centres undefined) | 2 | -1 | 5 | 3 | 4 | -12 | / | /
CCOc1ccc2nc(NC(=O)CN3CCN(C)CC3)sc2c1 | 73* | 0 | 0 | 3 | 9 | 5 | 3 | 5
Cc1ccccc1-c1cc2nc(C)c(C)c(=O)n2[nH]1 | 84* | -1 | 0 | 1 | 0 | -8 | 7 | 4
CCS(=O)(=O)N1Cc2ccccc2CC1C(=O)N1CCN(c2cccc(C)c2C)CC1 (centres undefined) | 65* | -1 | 1 | 11 | 4 | -2 | 5 | 2
S=C1NCN(Cc2cccnc2)CN1c1cccc2ccccc12 | 6 | 2 | -5 | 0 | -2 | -2 | / | /
CC1CCCN(C(=O)c2ccc3c(=O)n4nc(Nc5ccccc5)sc4nc3c2)C1 (centres undefined) | 2 | 3 | -3 | 1 | -7 | / | / | /
CN(c1c[nH]c(=O)[nH]c1=O)C1CCCCC1 | 1 | 0 | -3 | 1 | 5 | -1 | / | /
Cc1cc(=O)oc2c3c(cc(OCC(=O)NC(Cc4ccc(Cl)cc4)C(=O)O)c12)OC(C)(C)CC3 (centres undefined) | 98* | -2 | 15 | -1 | -9 | 4 | 1 | 0
COc1cccc(OC)c1OC(=O)C1CC(=O)N(c2ccc3c(c2)OCCO3)C1 (centres undefined) | 53* | 6 | 31 | 3 | -15 | 47 | 2 | 0
CCOC(=O)/C=c1\s/c(=C\c2ccc3cc(OC)ccc3c2)c(=O)n1CC(=O)NCC1CCCO1 (centres undefined) | 58* | -3 | -1 | -1 | / | -8 | 7 | -1
CC1(C(=O)NS(=O)(=O)Cc2ccccc2)CCN1C(=O)C1(c2ccc(Cl)cc2)CCC1 (centres undefined) | 2 | 4 | 12 | -2 | -6 | / | / | /
CN(C)C1=NCCN1CCc1ccc(F)cc1 | 1 | -2 | 2 | -1 | -9 | -2 | / | /
CN(C(=O)C1CCCN(c2ncnc3c2nc2n3CCCCC2)C1)c1cccc(Cl)c1 (centres undefined) | -3 | 0 | 1 | 0 | 4 | -5 | / | /
CCNc1ccc(Br)cc(C(=O)/C=C/c2ccccc2Cl)c1=O | 77* | 9 | 19 | 26 | 11 | -10 | 8 | 8
O/N=C(\c1ccccc1)c1nccc2ccccc12 | 2 | -3 | -9 | 0 | -9 | -11 | / | /
N#Cc1cc(Cl)c(N2CCOCC2)cc1C#N | -1 | 0 | -1 | 0 | 3 | -9 | / | /
O=C(CN1CCN(c2ccccc2)CC1)NC(=O)NCc1ccco1 | 1 | 4 | 3 | 0 | 5 | -2 | / | /
Cn1cc(/C=C/c2cc[n+](C)cc2)c2cc(F)ccc21 | 60* | -14 | -85 | -1 | / | 37 | 56* | 53*
Cc1nc(C(=O)Nc2ccccc2Cl)cc2c1[nH]c1ccccc12 | 50* | 0 | -1 | -1 | 8 | 3 | 1 | 0
O=C(COC(=O)CNS(=O)(=O)c1cccc(Br)c1)NC(=O)Nc1ccc2c(c1)OCCO2 | -3 | -5 | 4 | -1 | -8 | -12 | / | /
CCc1cccc(CC)c1-n1c(SCC(=O)c2c(N)n(C)c(=O)n(C)c2=O)nnc1-c1cccnc1 | 59* | 3 | 3 | 1 | 14 | -2 | 0 | -3
CCC(=O)c1ccc(OCc2cn(CC(=O)c3ccc(O)cc3)nn2)cc1 | 54* | 2 | 2 | 1 | -3 | -8 | 10 | -3
C[C@@H]1CN(C(=O)c2nc3ccc(Cl)cn3c2CN(C)CCc2cnn(C)c2)C[C@H](C)O1 | -2 | 1 | 13 | 0 | -7 | -7 | / | /
COc1ccc(NC(=O)C/C(C)=N/NC(=O)c2cccs2)c([N+](=O)[O-])c1 | -2 | 1 | -22 | 0 | 0 | 2 | / | /
CCc1ccc(C(=O)COC(=O)c2cc([N+](=O)[O-])ccc2NCCO)cc1 | 90* | 3 | -16 | 1 | 0 | -9 | 5 | 7
SMILES | DNMT1 block | STEP inh | SUMO1 PPI mod | LMPTP block | Rpn11 inh | Scp1 inh | DNMT1 confirm | DNMT1 interf
CCc1ccc(NC(=O)c2noc3c2CCC3)cc1 | 80* | 4 | 1 | 2 | -16 | 48 | 10 | 6
Cc1ccc(/C=c2\sc3nc(-c4cccs4)nn3c2=O)o1 | 57* | -2 | 3 | 1 | 32 | 25 | 2 | 3
Cc1ccc(Cn2c(=N)c(C(=O)NCc3ccco3)cc3c(=O)n4ccccc4nc32)cc1 | 82* | 5 | -5 | 59* | -5 | 33 | 3 | -5
COc1ccccc1NC(=O)c1cc(N)cc(C(=O)Nc2ccccc2OC)c1 | -2 | 2 | -1 | 1 | 1 | -8 | / | /
C[C@@H](C(=O)Nc1nccs1)N1C(=O)C2CC=CCC2C1=O (some centres undefined) | 60* | -3 | 3 | 3 | 19 | -1 | -1 | 4
Cc1ccc(CCNC(=O)c2cc(C)nn2-c2ccccc2)cc1 | 61* | -1 | -1 | 0 | 1 | -7 | 2 | 1
CCCCNC(=O)Cn1cnc2sc(C)c(S(=O)(=O)N3CCN(c4ncccn4)CC3)c2c1=O | -1 | -2 | 5 | -2 | -2 | 1 | / | /
CCc1nnc(NC(=O)CSc2nc(-c3ccccc3)cc(-c3ccc(F)cc3)c2C#N)s1 | 52* | 3 | -13 | 2 | 32 | 7 | 0 | 1
O=C(NC1CCCCC1)c1cccc2c1C(=O)c1ccc(N3CCCC3)cc1S2(=O)=O | 15 | -4 | -42 | 6 | / | -7 | / | /
Clc1cccc2sc(N3CCCC3)nc12 | 0 | -2 | 1 | 0 | -10 | 2 | / | /
CC(=O)c1ccsc1-c1c(C)cc2oc(=O)cc(-c3ccccc3)c2c1C | -2 | 1 | -2 | 5 | 5 | -7 | / | /
CC(C)OCCCNC(=O)CN1C(=O)CSc2ccc(S(=O)(=O)N3CCCCC3)cc21 | 69* | -2 | 9 | -2 | -4 | -1 | 8 | -2
Cc1cccc(C)c1NC(=O)C1(C)CN(S(C)(=O)=O)CC(=O)N1Cc1ccc2c(c1)OCO2 (centres undefined) | / | / | -2 | -2 | / | / | / | /
N#CC(=C(O)CN1CCN(c2ccccc2F)CC1)c1nc(-c2ccccc2)cs1 | -4 | -2 | 0 | -3 | 2 | 2 | / | /
Clc1ccc2nc(-c3ccco3)c(Cc3ccccc3)n2c1 | 64* | -1 | 5 | 7 | 5 | / | 5 | 3
CSc1ccc(/C=N/NC(=O)c2cc(O)cc(O)c2)cc1 | 2 | -1 | -8 | 1 | -8 | -3 | / | /
